Measurements published in ChEMBL document CHEMBL1240442, “Design and synthesis of novel tricyclic benzoxazines as potent 5-HT(1A/B/D) receptor antagonists leading to the discovery of 6-{2-[4-(2-methyl-5-quinolinyl)-1-piperazinyl]ethyl}-4H-imidazo[5,1-c][1,4]benzoxazine-3-carboxamide (GSK588045)” (J Med Chem, 2010).

What was measured:
Assay type in all cases: ADME, organism-based
[1] = Clearance in Sprague-Dawley rat blood at 0.5 mg/kg, iv and 1 mg/kg, po; details: whole blood
Summary of the method: (§1)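 Male Sprague-Dawley rats given 0.5 mg free base/kg iv bolus and 1 mg/kg po. Blood compound levels measured by protein precipitation and HPLC-MS/MS.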

[2] = Volume of distribution at steady state in Sprague-Dawley rat at 0.5 mg/kg, iv and 1 mg/kg, po; details: in vivo, read-out: Vdss; summary of the method: as §1
[3] = Half life in Sprague-Dawley rat at 0.5 mg/kg, iv and 1 mg/kg, po; details: in vivo; summary of the method: as §1
[4] = Oral bioavailability in Sprague-Dawley rat at 1 mg/kg; details: in vivo; summary of the method: as §1
[5] = Ratio of drug level in brain to blood in Sprague-Dawley rat at 0.5 mg/kg, iv and 1 mg/kg, po after 1 hr; details: brain/whole blood, read-out: BBR

SMILES | clearance [1] | Vd [2] | half-life [3] | bioavailability [4] | Kp at 1 h [5]
CC(=O)c1ncn2c1COc1c(CCN3CCN(c4cccc5nc(C)ccc45)CC3)cccc1-2 | 0.6 L/h/kg | 7.1 L/kg | 8.7 h | 43% | 2.7
Cc1ccc2c(N3CCN(CCc4cccc5c4OCc4nnc(C)n4-5)CC3)cccc2n1 | 0.72 L/h/kg | 1.6 L/kg | 1.8 h | 51% | 0.5
Cc1ccc2c(N3CCN(CCc4cccc5c4OCc4c(C(=O)N(C)C)ncn4-5)CC3)cccc2n1 | 1.74 L/h/kg | 3.5 L/kg | 2.1 h | 50% | 1.8
Cc1ccc2c(N3CCN(CCc4cccc5c4OCc4c(C#N)ncn4-5)CC3)cccc2n1 | 0.6 L/h/kg | 3.9 L/kg | 5.1 h | 48% | 1.6
CNC(=O)c1ncn2c1COc1c(CCN3CCN(c4cccc5nc(C)ccc45)CC3)cccc1-2 | 0.48 L/h/kg | 3.8 L/kg | 6.3 h | 104% | 2.4
Cc1ccc2c(N3CCN(CCc4cccc5c4OCc4c(C(N)=O)ncn4-5)CC3)cccc2n1 | 0.6 L/h/kg | 2.9 L/kg | 4.4 h | 45% | 1.1
Cc1ccc2c(N3CCN(CCc4cccc5c4OCc4c(C(=O)N6CCCC6)ncn4-5)CC3)cccc2n1 | 1.2 L/h/kg | 5 L/kg | 3.1 h | 43% | 3.2
Cc1ccc2c(N3CCN(CCc4cccc5c4OCc4c(C(=O)N6CCOCC6)ncn4-5)CC3)cccc2n1 | 0.72 L/h/kg | 5.5 L/kg | 7.6 h | 65% | 1.7
